# Test results taken from ChEMBL document CHEMBL1138609, “Amiloride derived inhibitors of acid-sensing ion channel-3 (ASIC3)” (Bioorg Med Chem Lett, 2009).
# pIC50: −log10 of the molar value. Active and inactive are the calls of the source. The rule behind the calls is not given here.
# Experiments:
# [1] = target: T1, Acid-sensing ion channel 3 (Homo sapiens, UniProt Q9UHC3); experiment: Inhibition of ASIC3 assessed as inhibition of peak current by patch clamp electrophysiology
# T1 sequence (Q9UHC3 whole entry): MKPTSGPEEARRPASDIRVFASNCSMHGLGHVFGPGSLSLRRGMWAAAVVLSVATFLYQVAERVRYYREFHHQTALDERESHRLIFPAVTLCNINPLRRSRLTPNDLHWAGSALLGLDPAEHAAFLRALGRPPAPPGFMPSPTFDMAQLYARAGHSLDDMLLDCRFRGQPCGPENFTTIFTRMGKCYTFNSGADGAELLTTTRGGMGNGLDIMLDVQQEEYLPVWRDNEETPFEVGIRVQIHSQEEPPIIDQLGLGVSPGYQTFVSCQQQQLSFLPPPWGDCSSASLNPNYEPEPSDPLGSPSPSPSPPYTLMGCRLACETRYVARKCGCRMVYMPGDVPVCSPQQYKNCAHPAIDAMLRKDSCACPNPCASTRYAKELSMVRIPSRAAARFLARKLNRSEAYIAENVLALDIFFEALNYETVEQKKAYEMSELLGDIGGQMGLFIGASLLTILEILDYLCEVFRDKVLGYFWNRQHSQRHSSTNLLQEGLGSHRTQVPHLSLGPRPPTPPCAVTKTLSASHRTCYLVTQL
# Procedure, shortened: (§1)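 Automated patch clamp on ASIC3 channels, used both for single-dose screening and for multi-dose follow-up. Extracellular solution: 150 NaCl, 5 KCl, 2 CaCl2, 1 MgCl2, 12 dextrose, with HEPES pH 7.4 or MES pH 5.5. Compound applied 120 s before acid. Peak current compared with vehicle or baseline peak; N = 3.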
# [2] = target: T2, Acid-sensing ion channel 3 (Homo sapiens) (UniProt Q9UHC3); experiment: Inhibition of ASIC3 assessed as inhibition of peak current at 1 uM by patch clamp electrophysiology relative to baseline; procedure, shortened: as §1
# T2 sequence (whole entry): T1 sequence (Q9UHC3 whole entry)
# [3] = target: T2, Acid-sensing ion channel 3 (Homo sapiens); experiment: Inhibition of ASIC3 at 20 uM assessed as inhibition of peak current by patch clamp electrophysiology relative to baseline; procedure, shortened: as §1
# [4] = target: T3, Acid-sensing ion channel 3 (Rattus norvegicus, UniProt O35240); experiment: Inhibition of rat ASIC3 assessed as inhibition of peak current by patch clamp electrophysiology; procedure, shortened: as §1
# T3 sequence (O35240 whole entry): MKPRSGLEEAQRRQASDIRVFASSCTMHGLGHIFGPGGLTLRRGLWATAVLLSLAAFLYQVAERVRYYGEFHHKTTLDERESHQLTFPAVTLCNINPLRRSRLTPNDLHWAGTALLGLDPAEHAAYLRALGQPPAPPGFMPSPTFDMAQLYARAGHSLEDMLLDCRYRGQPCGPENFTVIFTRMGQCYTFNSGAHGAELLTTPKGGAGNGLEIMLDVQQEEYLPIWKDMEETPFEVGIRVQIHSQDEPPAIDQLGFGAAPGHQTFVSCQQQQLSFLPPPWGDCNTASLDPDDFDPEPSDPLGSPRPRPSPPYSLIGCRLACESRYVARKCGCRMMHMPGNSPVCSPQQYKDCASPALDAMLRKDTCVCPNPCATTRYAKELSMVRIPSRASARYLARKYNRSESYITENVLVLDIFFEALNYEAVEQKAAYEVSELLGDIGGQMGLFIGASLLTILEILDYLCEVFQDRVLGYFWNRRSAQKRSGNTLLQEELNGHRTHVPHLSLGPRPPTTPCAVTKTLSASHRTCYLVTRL
# Rattus norvegicus [5] = experiment: activity against Sprague-Dawley rat complete Freund's adjuvant-induced inflammatory pain model assessed as reversal of mechanical hypersensitivity at 30 mg/kg, ip after 30 mins
# [6] = Drug level in Sprague-Dawley rat brain after 30 mins; format: ADME, tissue-based; details: read-out: Drug uptake
# Procedure, shortened: (§2)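 Rats from the CFA inflammatory pain study were sampled 30 min after dosing. Average concentrations were measured in plasma and in brain.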
# [7] = Plasma concentration in Sprague-Dawley rat after 30 mins; format: ADME, cell-free; procedure, shortened: as §2
# Rattus norvegicus [8] = species: Rattus norvegicus; experiment: activity against Sprague-Dawley rat complete Freund's adjuvant-induced inflammatory pain model assessed as reversal of mechanical hypersensitivity after 30 mins
Compound,inhibition [2],inhibition [3],also measured
NC(N)=NC(=O)c1nc(Cl)c(Nc2ccc3ccccc3c2)nc1N,62%,98%,pIC50 [1]: 6.29
N=C(N)NC(=O)c1ncc(-c2cccc(-c3ccsc3)c2)nc1N,–,–,pIC50 [1]: 6.19
NC(N)=NC(=O)c1nc(Cl)c(NCc2cccc(F)c2)nc1N,29%,90%,–
NC(N)=NC(=O)c1ncc(-c2ccc3ccccc3c2)nc1N,6%,–,–
NC(N)=NC(=O)c1nc(Cl)c(Oc2ccc3ccccc3c2)nc1N,33%,91%,–
NC(N)=NC(=O)c1nc(Cl)c(OCc2ccc3ccccc3c2)nc1N,9%,–,–
NC(N)=NC(=O)c1nc(Cl)c(Oc2ccc3cccnc3c2)nc1N,32%,–,–
NC(N)=NC(=O)c1nc(Cl)c(Nc2ccc3ncccc3c2)nc1N,41%,–,–
NC(N)=NC(=O)c1nc(Cl)c(Sc2ccc3ccccc3c2)nc1N,12%,–,–
NC(N)=NC(=O)c1ncc(-c2ccsc2)nc1N,23%,–,–
NC(N)=NC(=O)c1nc(Cl)c(NCCc2ccc(F)cc2)nc1N,32%,–,–
NC(N)=NC(=O)c1ncc(-c2cccc(-c3ccsc3)c2)nc1N,58%,90%,–
NC(N)=NC(=O)c1ncc(-c2ccccc2-c2ccccc2)nc1N,8%,–,–
NC(N)=NC(=O)c1nc(Cl)c(Nc2ccc(C(F)(F)F)cc2)nc1N,50%,–,–
Cc1cc(C)cc(-c2cnc(C(=O)N=C(N)N)c(N)n2)c1,39%,95%,–
NC(N)=NC(=O)c1nc(Cl)c(NCCc2ccccc2F)nc1N,34%,–,–

Compound,inhibition [2],inhibition [3],also measured
NC(N)=NC(=O)c1ncc(-c2cccc(-c3ccoc3)c2)nc1N,30%,82%,–
NC(N)=NC(=O)c1ncc(-c2ccccc2)nc1N,35%,–,–
NC(N)=NC(=O)c1nc(Cl)c(Nc2cnc3ccccc3c2)nc1N,28%,–,–
NC(N)=NC(=O)c1ncc(-c2cccc(-c3ccccc3)c2)nc1N,72%,–,pIC50 [4]: 6.02; pIC50 [1]: 6.31; Activity (Rattus norvegicus [5]): Active; concentration at 0.5 h [6]: 79 nM; concentration at 0.5 h [7]: 2900 nM; Activity (Rattus norvegicus [8]): Dose-dependent effect
NC(N)=NC(=O)c1nc(Cl)c(NCC2CCc3ccccc3C2)nc1N (stereo unspecified),44%,–,–
NC(N)=NC(=O)c1nc(Cl)c(NCc2ccc3ccccc3c2)nc1N,27%,93%,–
NC(N)=NC(=O)c1ncc(Cc2ccccc2)nc1N,4%,–,–
NC(N)=NC(=O)c1ncc(-c2cccc3ccccc23)nc1N,21%,–,–
N=C(N)NC(=O)c1nc(Cl)c(N)nc1N [AMILORIDE],22%,65%,pIC50 [1]: 5.36
N=C(N)NC(=O)c1nc(Cl)c(NCCc2ccccc2)nc1N,46%,94%,–
NC(N)=NC(=O)c1nc(Cl)c(NCc2ccc(Cl)cc2)nc1N,46%,97%,–
NC(N)=NC(=O)c1ncc(-c2ccc(-c3ccccc3)cc2)nc1N,7%,–,–
NC(N)=NC(=O)c1nc(Cl)c(Oc2cc3ccccc3cn2)nc1N,11%,–,–
NC(N)=NC(=O)c1nc(Cl)c(Oc2ccc3ccccc3n2)nc1N,34%,–,–
CN(C)c1nc(N)c(C(=O)NC(=N)N)nc1Cl,37%,91%,–
NC(N)=NC(=O)c1nc(Cl)c(NCCc2cccc(F)c2)nc1N,46%,–,–

# More lines, main results first:
inhibition [2],inhibition [3],Compound,also measured
–,78%,NC(N)=NC(=O)c1nc(Cl)c(NC2CC2)nc1N,–
–,48%,CC(C)(C)Nc1nc(N)c(C(=O)N=C(N)N)nc1Cl,–
–,9%,NC(N)=NC(=O)c1nc(Cl)c(O)nc1N,–
46%,89%,NC(N)=NC(=O)c1nc(Cl)c(N2CCc3ccccc32)nc1N,–
–,85%,NC(N)=NC(=O)c1nc(Cl)c(N2CCCCC2)nc1N,–
16%,78%,C=CCNc1nc(N)c(C(=O)N=C(N)N)nc1Cl,–
32%,91%,CCCN(C)c1nc(N)c(C(=O)N=C(N)N)nc1Cl,–
24%,91%,CCCNc1nc(N)c(C(=O)N=C(N)N)nc1Cl,–
44%,95%,NC(N)=NC(=O)c1nc(Cl)c(Nc2ccccc2)nc1N,–
–,74%,NC(N)=NC(=O)c1nc(Cl)c(NCC(F)(F)F)nc1N,–
–,51%,N=C(N)NC(=O)c1nc(Cl)c(N2CCCCCC2)nc1N,–
23%,90%,NC(N)=NC(=O)c1nc(Cl)c(Oc2ccccc2)nc1N,–
12%,–,CSc1nc(N)c(C(=O)N=C(N)N)nc1Cl,–
31%,90%,NC(N)=NC(=O)c1nc(Cl)c(NCc2ccccc2Cl)nc1N,–
14%,–,NC(N)=NC(=O)c1nc(Cl)c(Nc2ccncc2)nc1N,–
21%,92%,NC(N)=NC(=O)c1nc(Cl)c(NC2CCCCC2)nc1N,–
–,25%,NC(N)=NC(=O)c1nc(Cl)c(Nc2ccccn2)nc1N,–
21%,–,COc1nc(N)c(C(=O)N=C(N)N)nc1Cl,–
12%,84%,NC(N)=NC(=O)c1nc(Cl)c(N2CCCC2)nc1N,–
–,60%,NC(N)=NC(=O)c1nc(Cl)c(N2CCOCC2)nc1N,–
28%,96%,NC(N)=NC(=O)c1nc(Cl)c(NCC2CCCCC2)nc1N,–
–,57%,CN(c1nc(N)c(C(=O)N=C(N)N)nc1Cl)C1CCCCC1,–
11%,–,NC(N)=NC(=O)c1nc(Cl)c(Sc2ccccc2)nc1N,–
52%,96%,NC(N)=NC(=O)c1nc(Cl)c(N2CCc3ccccc3C2)nc1N,–
–,51%,CN1CCN(c2nc(N)c(C(=O)N=C(N)N)nc2Cl)CC1,–
26%,92%,NC(N)=NC(=O)c1nc(Cl)c(NCc2ccccc2F)nc1N,–
47%,94%,NC(N)=NC(=O)c1nc(Cl)c(Nc2cccc(Cl)c2)nc1N,–
